The values below come from ChEMBL document CHEMBL1137821, “Design of non-nucleoside inhibitors of HIV-1 reverse transcriptase with improved drug resistance properties. 1” (J Med Chem, 2004).

pIC50: −log10 of the molar value.

Assay [1] concerns the target T1, Human immunodeficiency virus type 1 reverse transcriptase (Human immunodeficiency virus 1, UniProt Q72547). Description: Concentration required for 50% inhibition of human immunodeficiency virus type 1 reverse transcriptase Ile100.
In assay [2] the test system is MT4. Description: Inhibitory concentration against human immunodeficiency virus type 1 was determined in MT-4 cells. The format is functional, cell-based. The essentials:
(§1)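 Whole-cell antiviral assay in MT4 cells, a human T-cell lymphotropic virus-transformed line. Cells were infected with wild-type HIV-1 strain IIIB or with nevirapine-resistant HIV-1 carrying the Tyr181Cys RT mutation. Inhibition was read by a propidium iodide-based colorimetric assay that estimates DNA content.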

The test system of assay [3] is MT4. Description: Inhibitory concentration against nevirapine resistant human immunodeficiency virus type 1 mutant type Tyr181Cys was determined in MT-4 cells. The format is functional, cell-based. Summed up: as §1
Assay [4] has as its target T1, Human immunodeficiency virus type 1 reverse transcriptase. Briefly: Concentration required for 50% inhibition of human immunodeficiency virus type 1 reverse transcriptase mutant type Cys181.
Assay [5] shares this target. Briefly: Concentration required for 50% inhibition of human immunodeficiency virus type 1 reverse transcriptase mutant type Ile100. The essentials: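 Inhibition of mutant HIV-1 RT enzyme, tested alongside wild-type RT; IC50 values are the mean of two independent experiments.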

Take `CCCc1c([S+]([O-])C2CCCCC2)c2cc(Cl)ccc2[nH]c1=O` (stereo unspecified): the pIC50 was 5.62 in assay [1], 6.62 in the assay on MT4 [2], 5.66 with MT4 [3] and 5.90 in assay [4].

Consider `CCCc1c(OC2CCCCC2)c2cc(Cl)ccc2[nH]c1=O`, for which the negative logarithm of the IC50 (pIC50) with MT4 [2] was 7.52; in assay [5], 5.87; with MT4 [3] it was 6.22; in assay [4], 5.95.

Turning to `CCCc1c(SC2CCCCC2)c2cc(Cl)ccc2[nH]c1=O`, the negative logarithm of the IC50 (pIC50) in assay [1] was 5.79; with MT4 [2], 7.00; with MT4 [3], 6.44; in assay [4] it was 6.07.

Take `CC(C)c1c(OC2CCCCC2)c2cc(Cl)ccc2[nH]c1=O`: the pIC50 in the assay with MT4 [2] is 7.30; in assay [5], 5.71; with MT4 [3], 6.15; in assay [4], 5.60.
